Rows were chosen to be rich in hits. Some 2.3% of all compounds tested hit in one or more screens of this group.
TRPC4 act: opens the mouse TRPC4 cation channel; HEK293 TRPC4beta/mu-opioid, Fluo4 calcium fluorescence; hits give high values; actives 0.49% (n = 310,000); B-score at 10 µM;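 active = B-score above 5 SD of library B-scores, and initial fluorescence ratio not above library mean plus 5 SD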;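 also: positive B-score marks a calcium rise read as TRPC4 activation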
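Material: HEK293 stable line with TRPC4beta plus mu-opioid receptor; technique: Fluo4 calcium-sensitive dye fluorescence, kinetic, 1 Hz baseline; timing: Fluo4 dye loading 45 min at room temperature, 110 s recording; controls: assay buffer as low control, maximal DAMGO as high control; read-out: integrated baseline-normalised fluorescence ratio, converted to per-well B score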
TRPC6 act: activators of mouse TRPC6 channel | actives 0.13% (n = 310,000) | B-score at 10 µM | HEK293-TRPC6 membrane potential dye fluorescence; hits give high values | Q61143;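 active = B-score of the integrated fluorescence ratio above library mean plus 3 SD, and starting fluorescence ratio within library mean plus 5 SD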;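 also: higher score means more depolarization so channel activation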
TRPC4 PAM: allosteric potentiators of mouse TRPC4 channel; Q9QUQ5; HEK293 TRPC4beta/mu-opioid, DAMGO EC20, Fluo-4 Ca2+ flux; hits give high values; B-score at 10 µM; actives 0.42% (n = 310,000); AID 2227;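 active = B-score of calcium response area above 5 SD of library B-scores, with initial fluorescence ratio within 5 SD of library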;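 also: B-score of integrated fluorescence ratio over time as area under calcium response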
TRPC4 block: inhibitors of mouse TRPC4 channel. HEK293 TRPC4beta/mu-opioid, DAMGO-evoked Fluo4 calcium flux; hits give low values. B-score at 10 µM. actives 0.39% (n = 300,000). AID 2247;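 active = B-score over 3 SD under the library average, no early fluorescence shift, positive overall ratio signal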
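Assay system: HEK293 cells with stable TRPC4beta plus mu-opioid receptor expression. Dosing: single dose. Measured by: Fluo4 Ca2+ flux fluorescence. Also added: DAMGO in two steps, submaximal then maximal. Read-out: B score from integrated Fluo4 fluorescence ratio.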
TRPC6 inh: blocks the mouse TRPC6 cation channel. Q61143. HEK293-TRPC6, membrane potential dye, ACh-evoked depolarization; hits give low values. B-score at 10 µM. actives 1.1% (n = 310,000);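 active = B-score under library mean minus 3 SD, initial fluorescence not abnormally high, positive integrated signal ratio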;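 also: B-score derived from integrated fluorescence ratio over the kinetic read; more negative B-score means stronger inhibition of depolarization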
TRPC4 sel inh 2: second check of whether TRPC6 inhibitors also affect mouse TRPC4; shares compounds with TRPC6 inh; actives 42% (n = 920); inhibition, % at 10 µM; HEK293 TRPC4/MOR, membrane potential dye fluorescence; channel activated by saturating DAMGO dose;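 active = compounds whose fluorescence signal differed from control wells by over 3 SD, either direction, in both duplicate plates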
TRPC4 spec: mouse TRPC4 off-target activity of TRPC6 inhibitors. shares compounds with TRPC6 inh. HEK293 TRPC4/mu-opioid, membrane potential fluorescence. activity change, negative = inhibition, % at 10 µM. actives 61% (n = 920);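 active = rise or fall in signal beyond 3 SD of buffer-only wells in both replicate plates, either sign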;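 also: integrated kinetic ratio of fluorescence range over baseline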
HEK293 MPD ctr 2-1: second counter-screen for TRPC6 inhibitors: parental HEK293 cells | actives 31% (n = 920) | signal change vs control, % at 10 µM | shares compounds with TRPC6 inh | parental HEK293 membrane potential dye fluorescence; maximal acetylcholine challenge after compound addition;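 active = membrane potential signal moving either way by over 3 SD of the maximum-effect control, in both duplicate plates, meaning non-specific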
HEK293 MPD ctr-1: checks TRPC6 inhibitor effects in parental HEK293 cells. membrane potential signal change, % at 10 µM. actives 60% (n = 920). parental HEK293 membrane potential dye fluorescence. shares compounds with TRPC6 inh;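 active = membrane potential signal shifting up or down by more than 3 SD of buffer-only wells, on both duplicate plates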
HEK293 MPD ctr-2: checks TRPC6 modulator effects in parental HEK293 cells. shares compounds with TRPC6 inh. membrane potential dye fluorescence. membrane potential signal change, % at 10 µM. actives 51% (n = 2,400);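 active = membrane potential signal moves up or down beyond 5 SD from buffer-only wells, on both duplicate plates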
HEK293 MPD ctr 2-2: second check of TRPC6 modulator effects in parental HEK293 cells; shares compounds with TRPC6 inh; membrane potential dye fluorescence; after compound, maximal acetylcholine stimulation; inhibition, % at 10 µM; actives 14% (n = 2,400);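 active = membrane potential signal drops by more than 5 SD from the mean control signal, in both duplicate plates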;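 also: plate controls were acetylcholine ECmax control wells for no effect and buffer only wells for full effect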
TRPC4/MOR mod: mouse TRPC4 off-target activity of TRPC6 modulators | AID 488927 | percent change from control (negative = decrease, positive = increase), % at 10 µM | shares compounds with TRPC6 inh | actives 69% (n = 2,400) | HEK293 TRPC4/mu-opioid, membrane potential fluorescence;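 active = membrane potential signal moved up or down beyond 5 SD of buffer control wells, in both duplicate plates, actives on both sides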;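 also: plate controls were assay buffer wells for no effect and DAMGO maximal-effect wells for full effect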
TRPC4 ctr inh 2: second check of whether TRPC6 modulators also affect mouse TRPC4; inhibition, % at 10 µM; actives 55% (n = 2,400); HEK293 TRPC4/mu-opioid, membrane potential dye fluorescence; stimulated with maximal-effect DAMGO; shares compounds with TRPC6 inh;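 active = drop in membrane potential signal beyond 5 SD of the control wells in both duplicate plates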;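 also: TRPC4 counter screen for TRPC6 hits run under conditions tuned for TRPC6 not TRPC4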
TRPC6 block conf: confirmation of mouse TRPC6 inhibitors; shares compounds with TRPC6 inh; HEK293-TRPC6, membrane potential dye, ACh-evoked depolarization; inhibition, % at 10 µM; actives 43% (n = 3,300);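 active = fluorescence ratio falls more than 5 SD below the full-stimulation control mean, in both duplicate runs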;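 also: integrated fluorescence ratio of peak minus minimum over baseline after agonist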
TRPC6 act confirm: mouse TRPC6 activator confirmation. activation, % at 10 µM. actives 11% (n = 2,800). shares compounds with TRPC6 inh. HEK293-TRPC6 membrane potential dye fluorescence, FDSS;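 active = ratio signal rise beyond 5 SD above unstimulated control wells' mean, seen in both duplicate runs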;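 also: plate controls were buffer EC0 wells for no effect and acetylcholine ECmax response for full effect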
Starred values were filed as active, the others as inactive; i = inactive; nt = not tested or not shown.

SMILES	TRPC4 act	TRPC6 act	TRPC4 PAM	TRPC4 block	TRPC6 inh	HEK293 MPD ctr-2	HEK293 MPD ctr 2-2	TRPC4/MOR mod	TRPC4 ctr inh 2	TRPC6 block conf	TRPC6 act confirm	others
COc1cccc(CN2C(=O)[C@@H]3Cc4c([nH]c5ccccc45)C(C)(C)N3C2=O)c1	i	i	i	i	i	nt	nt	nt	nt	nt	nt
CCOC(=O)C1=C(COC(=O)COc2ccc(OCC)cc2)NC(=O)NC1C (stereo not given)	i	i	i	i	i	nt	nt	nt	nt	nt	nt
CCOC(=O)c1c(C)n(C)c2ccc(O)c(CN3CCCCC3)c12	i	i	i	i	-8*	-172%*	i	-30%*	59%*	66%*	i
COc1ccc(Cl)c2sc(N(CCN(C)C)C(=O)c3ccc4c(c3)OCCO4)nc12	i	i	46*	i	-9.6*	-122%*	90%*	-40%*	90%*	72%*	i
c1ccc(CCNc2ccnc3cc4ccccc4cc23)cc1	i	i	i	i	i	nt	nt	nt	nt	nt	nt
O=C(COc1ccc(Cl)cc1Cl)NNC(=S)NCc1ccco1	i	i	i	i	-5.4*	i	i	i	i	i	i
CCN(CC)CC(=O)N1c2ccccc2Sc2ccc(Cl)cc21	i	i	i	i	-8.2*	nt	nt	nt	nt	i	nt	TRPC4 sel inh 2=i;TRPC4 spec=6.0%*;HEK293 MPD ctr 2-1=i;HEK293 MPD ctr-1=7.4%*
CSc1ncccc1C(=O)OCC(=O)c1cccs1	i	i	i	i	i	nt	nt	nt	nt	nt	nt
O=C(/C(N=Nc1cccc([N+](=O)[O-])c1)=C(/O)c1ccc(Br)cc1)C(F)(F)F	i	i	i	i	-8.2*	nt	nt	nt	nt	81%*	i	TRPC4 sel inh 2=75%*;TRPC4 spec=8.5%*;HEK293 MPD ctr 2-1=i;HEK293 MPD ctr-1=5.2%*
Cc1ccc(NC(=O)C2CCCN2C(=O)OCc2ccccc2)c(O)c1 (stereo not given)	i	i	i	i	i	nt	nt	nt	nt	nt	nt
COC(=O)C1=NN(C(=O)c2ccc(Cl)cc2)C(O)(c2ccccc2)C1 (stereo not given)	59*	16*	i	i	i	321%*	i	73%*	i	nt	190%*
N#CC1(NC(=O)CSc2nnc(-c3ccccc3F)n2N)CCCCC1	i	i	i	i	i	nt	nt	nt	nt	nt	nt
C=CCOc1c(Cl)cc(CNc2nccs2)cc1OC	i	i	i	i	i	nt	nt	nt	nt	nt	nt
CCOC(=O)C1CCN(c2c(NCc3ccc(C(=O)N(C)Cc4ccccc4)cc3)c(=O)c2=O)CC1	i	i	i	i	i	nt	nt	nt	nt	nt	nt
C=CCn1cnc2scc(-c3ccc(CC)cc3)c2c1=O	i	i	i	-6*	i	nt	nt	nt	nt	nt	nt
C=CCn1c(=N)c(C#N)cc2c(=O)n3ccccc3nc21	i	i	i	i	-8.7*	-278%*	i	-44%*	38%*	i	i
Nc1c(C(=O)N2CCOCC2)oc2ccccc12	i	i	i	i	-5.4*	i	i	i	i	i	i
c1ccc(CN2CCC(Nc3nc(-c4cccnc4)nc4ccccc34)CC2)cc1	i	i	i	i	-6.3*	-294%*	i	-52%*	66%*	56%*	i
Nc1ccc(C(=O)N/N=C/c2cn(Cc3ccc(F)cc3)c3ccccc23)cc1	i	i	i	i	i	nt	nt	nt	nt	nt	nt
N#Cc1cccc2c1-c1ccccc1/C2=N/NC(N)=S	i	i	i	i	i	nt	nt	nt	nt	nt	nt
OC(COc1ccccc1F)CN1CCC(Cc2ccccc2)CC1 (stereo not given)	i	i	i	i	-5.1*	155%*	i	25%*	44%*	i	nt
CCOC(=O)N1CCN(C(=O)CN(c2cc(Cl)ccc2OC)S(=O)(=O)c2ccccc2)CC1	i	i	i	i	-7.9*	nt	nt	nt	nt	i	i	TRPC4 sel inh 2=i;TRPC4 spec=7.5%*;HEK293 MPD ctr 2-1=i;HEK293 MPD ctr-1=3.1%*
c1ccc(Nc2nc(N3CCCCC3)nc(N3CCNCC3)n2)cc1	i	i	30*	i	-5.6*	i	i	14%*	58%*	55%*	nt
CCCCn1c(=N)n(CC(O)COc2cccc(C)c2)c2ccccc21 (stereo not given)	i	i	i	i	-6.7*	nt	nt	nt	nt	i	nt	TRPC4 sel inh 2=38%*;TRPC4 spec=40%*;HEK293 MPD ctr 2-1=270%*;HEK293 MPD ctr-1=23%*
CC(C)N(C(=O)CSc1nnc(-c2cc3ccccc3cc2O)n1Cc1ccco1)C(C)C	i	i	i	i	i	nt	nt	nt	nt	nt	nt
CC(=O)Nc1ccc(/C=N/NC(=O)c2cccc(S(=O)(=O)N3CCOCC3)c2)cc1	i	i	i	i	i	nt	nt	nt	nt	nt	nt
COc1cc(S(=O)(=O)N2CCN(c3ccccc3F)CC2)ccc1Cl	i	i	i	i	-5*	i	i	i	i	i	i
COc1ccc(S(=O)(=O)N2CCC(Cc3ccccc3)CC2)cc1NC(C)=O	i	i	i	i	i	nt	nt	nt	nt	nt	nt
CCOC(=O)c1sc2nc3c(SCC(=O)O)cc(C(=O)c4cc(F)ccc4O)cn3c(=O)c2c1C	i	i	i	i	i	nt	nt	nt	nt	nt	nt
Cc1nn(CCOc2cccc(Cl)c2)c(C)c1[N+](=O)[O-]	i	i	i	i	i	nt	nt	nt	nt	nt	nt

Screening data: PubChem BioAssay, Johns Hopkins Ion Channel Center
